Measurements reported in ChEMBL document CHEMBL4354843, “Structure-Based Design of a Potent and Selective Covalent Inhibitor for SRC Kinase That Targets a P-Loop Cysteine” (J Med Chem, 2020).

Assays:
[1] = target: Mast/stem cell growth factor receptor Kit (Homo sapiens) (UniProt P10721); assay: Binding affinity to wild-type human partial length autoinhibited KIT (Y545 to D952 residues) expressed in mammalian expression system assessed as residual binding level at 1 uM by Kinomescan method relative to control
[2] = target: Tyrosine-protein kinase Blk (Homo sapiens) (UniProt P51451); assay: Binding affinity to wild-type human partial length BLK (G211 to L503 residues) expressed in bacterial expression system assessed as residual binding level at 1 uM by Kinomescan method relative to control
In short: (§1)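 KinomeScan, an active site-directed competition binding panel of 468 kinases. The test compound was at 1 μM. The readout is remaining kinase binding as a percentage of the DMSO control. Scores above 35% were treated as weak binding and not listed.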

[3] = target: Phosphorylase b kinase gamma catalytic chain, liver/testis isoform (Homo sapiens) (UniProt P15735); assay: Binding affinity to wild-type human partial length PHKG2 (M1 to W300 residues) expressed in bacterial expression system assessed as residual binding level at 1 uM by Kinomescan method relative to control
[4] = system: eIF-2-alpha kinase GCN2 (Homo sapiens), Q9P2K8 [S808G]; assay: Binding affinity to wild-type human partial length GCN2 kinase domain 2 (R585 to T1018 residues) S808G mutant expressed in bacterial expression system assessed as residual binding level at 1 uM by Kinomescan method relative to control
[5] = target: Tyrosine-protein kinase TXK (Homo sapiens) (UniProt P42681); assay: Binding affinity to wild-type human partial length TXK (L238 to W527 residues) expressed in bacterial expression system assessed as residual binding level at 1 uM by Kinomescan method relative to control
In short: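 Active site-directed competition binding panel (KinomeScan, 468 kinases). Test compound at 1 μM. Read-out is kinase binding remaining versus DMSO control, expressed as percent of control. Scores above 35% are treated as weak binding.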

[6] = target: Interleukin-1 receptor-associated kinase 1 (Homo sapiens) (UniProt P51617); assay: Binding affinity to wild-type human partial length IRAK1 (R194 to S712 residues) expressed in mammalian expression system assessed as residual binding level at 1 uM by Kinomescan method relative to control
[7] = target: Mitogen-activated protein kinase kinase kinase kinase 3 (Homo sapiens) (UniProt Q8IVH8); assay: Binding affinity to wild-type human partial length MAP4K3 (M1 to D301 residues) expressed in bacterial expression system assessed as residual binding level at 1 uM by Kinomescan method relative to control
[8] = target: Cyclin-dependent kinase 16 (Homo sapiens) (UniProt Q00536); assay: Binding affinity to wild-type human partial length PCTK1 (G160 to A474 residues) expressed in mammalian expression system assessed as residual binding level at 1 uM by Kinomescan method relative to control
[9] = target: Phosphatidylinositol 4-kinase beta (Homo sapiens) (UniProt Q9UBF8); assay: Binding affinity to wild-type human full length PIK4CB (M1 to M828 residues) expressed in mammalian expression system assessed as residual binding level at 1 uM by Kinomescan method relative to control
In short: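 Active-site-directed competition binding panel (KinomeScan) covering 468 kinases. Test agent was screened at 1 μM. The read-out is the remaining kinase signal expressed relative to a DMSO control. Scores above 35%, taken as weak binding, were not reported.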

[10] = target: cGMP-dependent protein kinase 2 (Homo sapiens) (UniProt Q13237); assay: Binding affinity to wild-type human partial length PRKG2 (S422 to F762 residues) expressed in mammalian expression system assessed as residual binding level at 1 uM by Kinomescan method relative to control
[11] = target: Receptor-type tyrosine-protein kinase FLT3 (Homo sapiens) (UniProt P36888); assay: Binding affinity to wild-type human partial length autoinhibited FLT3 (H564 to Y969 residues) expressed in mammalian expression system assessed as residual binding level at 1 uM by Kinomescan method relative to control
[12] = target: Macrophage colony-stimulating factor 1 receptor (Homo sapiens) (UniProt P07333); assay: Binding affinity to wild-type human partial length CSF1R (I564 to S939 residues) expressed in bacterial expression system assessed as residual binding level at 1 uM by Kinomescan method relative to control
In short: (§2)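 Active-site-directed competition binding panel of 468 kinases (KinomeScan), compound at 1 μM. The read-out is kinase remaining bound, given as a percentage of the DMSO control. […]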

[13] = target: Serine/threonine-protein kinase TBK1 (Homo sapiens) (UniProt Q9UHD2); assay: Binding affinity to wild-type human full length TBK1 (M1 to L729 residues) expressed in mammalian expression system assessed as residual binding level at 1 uM by Kinomescan method relative to control; in short: as §1
[14] = target: Ribosomal protein S6 kinase alpha-1 (Homo sapiens) (UniProt Q15418); assay: Binding affinity to wild-type human partial length N-terminal RSK1 Kinase domain 1 (M1 to E388 residues) expressed in bacterial expression system assessed as residual binding level at 1 uM by Kinomescan method relative to control
[15] = target: Activin receptor type-1 (Homo sapiens) (UniProt Q04771); assay: Binding affinity to wild-type human ACVR1 (C188 to C509 residues) expressed in bacterial expression system assessed as residual binding level at 1 uM by Kinomescan method relative to control
In short: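 Active-site-directed KinomeScan competition binding panel covering 468 kinases, compound tested at 1 μM. Each readout is the kinase signal remaining with compound, expressed as a percentage of the DMSO control. […]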

[16] = target: Tyrosine-protein kinase JAK3 (Homo sapiens) (UniProt P52333); assay: Binding affinity to wild-type human partial length JAK3 JH1 catalytic domain (I781 to S1124 residues) expressed in mammalian expression system assessed as residual binding level at 1 uM by Kinomescan method relative to control; in short: as §2
[17] = target: Serine/threonine-protein kinase 10 (Homo sapiens) (UniProt O94804); assay: Binding affinity to wild-type human partial length LOK (E16 to V314 residues) expressed in bacterial expression system assessed as residual binding level at 1 uM by Kinomescan method relative to control; in short: as §2
[18] = target: Tyrosine-protein kinase Fes/Fps (Homo sapiens) (UniProt P07332); assay: Binding affinity to wild-type human partial length FES (I527 to R822 residues) expressed in bacterial expression system assessed as residual binding level at 1 uM by Kinomescan method relative to control
[19] = target: Serine/threonine-protein kinase 17A (Homo sapiens) (UniProt Q9UEE5); assay: Binding affinity to wild-type human partial length DRAK1 (R32 to E363 residues) expressed in bacterial expression system assessed as residual binding level at 1 uM by Kinomescan method relative to control
[20] = target: Death-associated protein kinase 3 (Homo sapiens) (UniProt O43293); assay: Binding affinity to wild-type human partial length DAPK3 (M1 to A277 residues) expressed in bacterial expression system assessed as residual binding level at 1 uM by Kinomescan method relative to control
[21] = target: Peripheral plasma membrane protein CASK (Homo sapiens) (UniProt O14936); assay: Binding affinity to wild-type human partial length CASK (M1 to H315 residues) expressed in mammalian expression system assessed as residual binding level at 1 uM by Kinomescan method relative to control

Sequence of Receptor-type tyrosine-protein kinase FLT3 (Homo sapiens) (P36888 whole entry, the tested form may be a part): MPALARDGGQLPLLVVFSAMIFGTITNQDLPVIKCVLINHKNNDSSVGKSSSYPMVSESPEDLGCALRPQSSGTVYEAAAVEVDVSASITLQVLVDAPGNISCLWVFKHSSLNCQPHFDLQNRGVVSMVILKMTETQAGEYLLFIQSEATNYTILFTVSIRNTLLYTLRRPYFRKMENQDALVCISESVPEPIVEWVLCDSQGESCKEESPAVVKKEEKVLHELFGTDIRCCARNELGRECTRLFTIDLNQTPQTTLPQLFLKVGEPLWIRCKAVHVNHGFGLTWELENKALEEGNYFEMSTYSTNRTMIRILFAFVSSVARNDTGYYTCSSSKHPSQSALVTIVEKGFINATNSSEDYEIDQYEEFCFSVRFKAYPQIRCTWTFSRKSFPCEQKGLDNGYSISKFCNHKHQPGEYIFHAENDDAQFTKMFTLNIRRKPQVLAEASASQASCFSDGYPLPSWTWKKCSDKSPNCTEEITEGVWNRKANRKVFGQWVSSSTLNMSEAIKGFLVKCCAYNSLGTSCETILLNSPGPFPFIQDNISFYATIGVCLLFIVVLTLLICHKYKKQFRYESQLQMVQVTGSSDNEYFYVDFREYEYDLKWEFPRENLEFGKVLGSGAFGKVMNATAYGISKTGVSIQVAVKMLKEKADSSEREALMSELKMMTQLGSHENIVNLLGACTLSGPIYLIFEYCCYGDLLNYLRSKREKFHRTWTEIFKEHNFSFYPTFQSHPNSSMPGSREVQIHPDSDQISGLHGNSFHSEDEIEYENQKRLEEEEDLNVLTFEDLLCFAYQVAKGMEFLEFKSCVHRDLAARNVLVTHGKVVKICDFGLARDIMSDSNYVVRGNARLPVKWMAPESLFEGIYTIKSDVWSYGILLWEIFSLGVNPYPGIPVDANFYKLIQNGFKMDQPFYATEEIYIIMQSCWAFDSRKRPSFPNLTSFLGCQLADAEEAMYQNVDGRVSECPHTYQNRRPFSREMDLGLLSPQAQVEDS
Sequence of Mast/stem cell growth factor receptor Kit (Homo sapiens) (P10721 whole entry, the tested form may be a part): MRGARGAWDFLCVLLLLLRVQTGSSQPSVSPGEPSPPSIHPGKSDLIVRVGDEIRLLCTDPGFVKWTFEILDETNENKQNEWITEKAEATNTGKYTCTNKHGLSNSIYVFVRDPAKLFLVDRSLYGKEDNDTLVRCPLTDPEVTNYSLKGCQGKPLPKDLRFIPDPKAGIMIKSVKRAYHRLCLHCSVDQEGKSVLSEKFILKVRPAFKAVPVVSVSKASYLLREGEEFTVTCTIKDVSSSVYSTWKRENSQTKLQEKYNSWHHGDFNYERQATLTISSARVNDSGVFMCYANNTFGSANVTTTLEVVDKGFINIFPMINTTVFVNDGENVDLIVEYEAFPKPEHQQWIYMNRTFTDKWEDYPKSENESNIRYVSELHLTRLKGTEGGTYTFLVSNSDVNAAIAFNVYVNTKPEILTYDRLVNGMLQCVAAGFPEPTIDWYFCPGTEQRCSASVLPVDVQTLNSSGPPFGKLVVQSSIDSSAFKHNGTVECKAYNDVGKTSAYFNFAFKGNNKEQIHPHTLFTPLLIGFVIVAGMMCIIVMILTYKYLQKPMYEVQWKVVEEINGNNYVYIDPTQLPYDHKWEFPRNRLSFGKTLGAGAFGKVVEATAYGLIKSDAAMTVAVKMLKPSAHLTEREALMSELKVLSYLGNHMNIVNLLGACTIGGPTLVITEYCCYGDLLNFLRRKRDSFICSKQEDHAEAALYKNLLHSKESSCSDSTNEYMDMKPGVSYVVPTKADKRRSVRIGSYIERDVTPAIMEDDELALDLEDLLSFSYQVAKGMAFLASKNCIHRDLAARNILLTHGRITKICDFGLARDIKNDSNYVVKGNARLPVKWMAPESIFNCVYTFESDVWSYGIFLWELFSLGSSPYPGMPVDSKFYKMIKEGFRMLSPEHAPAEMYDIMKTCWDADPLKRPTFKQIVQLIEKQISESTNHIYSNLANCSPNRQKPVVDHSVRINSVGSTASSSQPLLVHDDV
Sequence of Tyrosine-protein kinase Fes/Fps (Homo sapiens) (P07332 whole entry, the tested form may be a part): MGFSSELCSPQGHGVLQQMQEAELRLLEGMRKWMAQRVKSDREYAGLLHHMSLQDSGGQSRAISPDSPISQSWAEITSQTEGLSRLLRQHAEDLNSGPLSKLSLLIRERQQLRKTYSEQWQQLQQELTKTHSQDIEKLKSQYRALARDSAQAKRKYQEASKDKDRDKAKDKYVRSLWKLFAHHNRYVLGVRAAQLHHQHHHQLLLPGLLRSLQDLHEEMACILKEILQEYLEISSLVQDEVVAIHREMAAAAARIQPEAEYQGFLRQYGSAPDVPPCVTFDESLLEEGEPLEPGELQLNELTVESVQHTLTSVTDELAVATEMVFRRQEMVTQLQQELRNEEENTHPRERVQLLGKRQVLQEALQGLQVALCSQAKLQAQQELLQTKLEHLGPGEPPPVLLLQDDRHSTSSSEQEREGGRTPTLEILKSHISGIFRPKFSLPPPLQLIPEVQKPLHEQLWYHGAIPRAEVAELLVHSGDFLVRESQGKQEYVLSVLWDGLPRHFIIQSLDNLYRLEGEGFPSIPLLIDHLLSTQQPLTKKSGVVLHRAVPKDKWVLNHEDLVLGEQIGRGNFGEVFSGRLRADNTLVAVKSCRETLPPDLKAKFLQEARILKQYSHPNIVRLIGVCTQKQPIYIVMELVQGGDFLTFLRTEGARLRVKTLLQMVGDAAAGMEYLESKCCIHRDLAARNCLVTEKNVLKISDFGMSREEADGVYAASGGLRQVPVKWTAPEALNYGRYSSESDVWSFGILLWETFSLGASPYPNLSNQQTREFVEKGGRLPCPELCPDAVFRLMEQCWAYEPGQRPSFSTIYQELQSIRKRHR
Sequence of eIF-2-alpha kinase GCN2 (Homo sapiens), Q9P2K8 [S808G] (Q9P2K8 whole entry S808G, the tested form may be a part): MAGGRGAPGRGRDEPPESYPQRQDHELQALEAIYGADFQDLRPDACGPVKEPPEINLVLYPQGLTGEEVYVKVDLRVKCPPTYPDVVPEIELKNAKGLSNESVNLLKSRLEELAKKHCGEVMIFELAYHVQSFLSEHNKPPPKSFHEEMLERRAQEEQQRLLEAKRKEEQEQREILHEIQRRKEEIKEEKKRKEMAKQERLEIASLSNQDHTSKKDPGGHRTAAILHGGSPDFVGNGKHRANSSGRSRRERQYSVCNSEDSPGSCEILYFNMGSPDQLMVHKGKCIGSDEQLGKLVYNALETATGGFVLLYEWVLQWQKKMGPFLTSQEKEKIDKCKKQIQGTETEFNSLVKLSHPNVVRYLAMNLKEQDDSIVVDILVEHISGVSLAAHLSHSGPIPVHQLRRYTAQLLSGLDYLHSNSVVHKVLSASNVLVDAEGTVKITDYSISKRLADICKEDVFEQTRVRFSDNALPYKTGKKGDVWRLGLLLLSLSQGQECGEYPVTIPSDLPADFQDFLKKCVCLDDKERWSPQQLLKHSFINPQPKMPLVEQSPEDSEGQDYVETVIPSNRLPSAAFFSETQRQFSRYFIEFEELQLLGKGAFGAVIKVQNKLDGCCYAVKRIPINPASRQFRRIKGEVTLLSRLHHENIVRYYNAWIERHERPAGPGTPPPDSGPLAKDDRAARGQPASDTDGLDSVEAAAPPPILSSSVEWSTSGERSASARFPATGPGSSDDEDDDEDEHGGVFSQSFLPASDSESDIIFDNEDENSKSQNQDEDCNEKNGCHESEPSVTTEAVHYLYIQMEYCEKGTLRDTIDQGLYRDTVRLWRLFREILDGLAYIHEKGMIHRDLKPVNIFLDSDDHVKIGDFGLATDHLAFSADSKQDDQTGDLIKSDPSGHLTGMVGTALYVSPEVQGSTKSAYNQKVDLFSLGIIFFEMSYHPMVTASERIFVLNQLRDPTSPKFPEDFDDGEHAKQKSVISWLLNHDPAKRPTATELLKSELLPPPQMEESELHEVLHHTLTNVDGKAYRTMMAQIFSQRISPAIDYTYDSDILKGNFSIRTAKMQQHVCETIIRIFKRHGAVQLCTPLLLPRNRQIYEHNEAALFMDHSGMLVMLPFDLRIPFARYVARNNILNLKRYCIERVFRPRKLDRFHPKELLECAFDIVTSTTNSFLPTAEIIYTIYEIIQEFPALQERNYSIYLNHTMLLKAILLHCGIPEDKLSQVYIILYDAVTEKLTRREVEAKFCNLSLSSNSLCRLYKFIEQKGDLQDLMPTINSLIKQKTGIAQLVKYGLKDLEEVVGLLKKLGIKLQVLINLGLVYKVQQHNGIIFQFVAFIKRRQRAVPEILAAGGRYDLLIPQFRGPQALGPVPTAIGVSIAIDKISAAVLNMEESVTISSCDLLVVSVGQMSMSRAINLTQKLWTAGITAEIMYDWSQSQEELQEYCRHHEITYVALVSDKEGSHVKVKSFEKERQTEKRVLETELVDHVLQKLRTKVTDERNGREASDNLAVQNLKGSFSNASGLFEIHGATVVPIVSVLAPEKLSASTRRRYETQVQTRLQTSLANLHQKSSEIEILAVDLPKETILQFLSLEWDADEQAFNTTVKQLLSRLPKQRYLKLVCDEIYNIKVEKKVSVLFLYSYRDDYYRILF
Sequence of Serine/threonine-protein kinase 17A (Homo sapiens) (Q9UEE5 whole entry, the tested form may be a part): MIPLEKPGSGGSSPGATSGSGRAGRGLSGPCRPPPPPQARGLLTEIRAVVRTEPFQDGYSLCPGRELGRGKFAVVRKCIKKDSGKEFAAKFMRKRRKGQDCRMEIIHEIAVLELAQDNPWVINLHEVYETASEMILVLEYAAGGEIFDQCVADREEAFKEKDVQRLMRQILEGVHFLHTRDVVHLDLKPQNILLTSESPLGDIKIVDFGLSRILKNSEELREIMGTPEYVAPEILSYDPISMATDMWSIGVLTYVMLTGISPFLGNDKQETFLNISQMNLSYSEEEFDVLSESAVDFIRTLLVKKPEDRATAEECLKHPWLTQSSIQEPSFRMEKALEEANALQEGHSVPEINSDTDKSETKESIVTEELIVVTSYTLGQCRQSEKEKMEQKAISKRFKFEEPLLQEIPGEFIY

C=CC(=O)Nc1ccccc1Nc1nc(Nc2ccc(N3CCN(C)CC3)cc2)ncc1C(=O)Nc1c(C)cccc1Cl
Activity [1]: 92% | Activity [2]: 0.15% | Activity [3]: 100% | Activity [4]: 87% | Activity [5]: 17% | Activity [6]: 100% | Activity [7]: 100% | Activity [8]: 100% | Activity [9]: 91% | Activity [10]: 100% | Activity [11]: 100% | Activity [12]: 7.3% | Activity [13]: 70% | Activity [14]: 100% | Activity [15]: 100% | Activity [16]: 88% | Activity [17]: 96% | Activity [18]: 100% | Activity [19]: 100% | Activity [20]: 100% | Activity [21]: 73%
